Assay results as given in ChEMBL document CHEMBL1147366, “Cytotoxic and antimalarial alkaloids from the tubers of Stephania pierrei” (J Nat Prod, 1993).
Converted amounts (≈) assume the structure as drawn.

Key:
Plasmodium falciparum [1] = assay: Antimalarial activity after 24 hrs against chloroquine-resistant Plasmodium falciparum W2 infected type A+ human erythrocytes by [3H]hypoxanthine uptake; assay type: functional; conditions: read-out: ED50 (the source's name)
Plasmodium falciparum [2] = assay: Antimalarial activity after 24 hrs against chloroquine-sensitive Plasmodium falciparum D6 infected type A+ human erythrocytes by [3H]hypoxanthine uptake; assay type: functional; conditions: read-out: ED50 (the source's name)
[3] = Selectivity index, ED50 for human KB cells to ED50 for chloroquine-sensitive Plasmodium falciparum D6; assay type: toxicity, cell-based; conditions: read-out: Ratio ED50
Method in brief: (§1)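 Selectivity index is the ED50 in KB cells divided by the ED50 against the P. falciparum strain (D-6, chloroquine-sensitive; W-2, chloroquine-resistant). Parasite ED50s are expressed in ng/ml and KB ED50s in µg/ml.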

[4] = Selectivity index, ED50 for human KB cells to ED50 for chloroquine-resistant Plasmodium falciparum W2; assay type: toxicity, cell-based; conditions: read-out: Ratio ED50; method in brief: as §1
[5] = Cytotoxicity against human BCA1 cells after 3 days by SRB assay; assay type: functional; conditions: BCA1, 72 h, read-out: ED50 (the source's name)
[6] = Cytotoxicity against human LUC1 cells after 3 days by SRB assay; assay type: functional; conditions: LUC1, 72 h, read-out: ED50 (the source's name)
A-431 = assay: Cytotoxicity against human A431 cells after 3 days by SRB assay; assay type: functional; conditions: A-431, 72 h, read-out: ED50 (the source's name)
[7] = Cytotoxicity against vinblastine-resistant human KBV1 cells after 3 days by SRB assay; assay type: functional; conditions: KB-V1, 72 h, read-out: ED50 (the source's name)
LNCaP = assay: Cytotoxicity against human LNCAP cells after 3 days by SRB assay; assay type: functional; conditions: 72 h, read-out: ED50 (the source's name)
ZR-75-1 = assay: Cytotoxicity against human ZR-75-1 cells after 3 days by SRB assay; assay type: functional; conditions: ZR-75-1, 72 h, read-out: ED50 (the source's name)
P388 = assay: Cytotoxicity against mouse P388 cells after 3 days by SRB assay; assay type: functional; conditions: P388, 72 h, read-out: ED50 (the source's name)
HT-1080 = assay: Cytotoxicity against human HT1080 cells after 3 days by SRB assay; assay type: functional; conditions: HT-1080, 72 h, read-out: ED50 (the source's name)
[8] = Cytotoxicity against human U373 cells after 3 days by SRB assay; assay type: functional, U-373MG ATCC; conditions: U373 MG, 72 h, read-out: ED50 (the source's name)
[9] = Cytotoxicity against human KB cells after 3 days by SRB assay; assay type: cell-based; conditions: read-out: ED50
SK-MEL-2 = assay: Cytotoxicity against human SK-MEL-2 cells after 3 days by SRB assay; assay type: functional; conditions: SK-MEL-2, 72 h, read-out: ED50 (the source's name)
[10] = Cytotoxicity against human Col1 cells after 3 days by SRB assay; assay type: functional; conditions: Col1, 72 h, read-out: ED50 (the source's name)

Structure (SMILES) | EC50 (Plasmodium falciparum [1]) | EC50 (Plasmodium falciparum [2]) | selectivity ratio [3] | selectivity ratio [4] | EC50 [5] | EC50 [6] | EC50 (A-431) | EC50 [7] | EC50 (LNCaP) | EC50 (ZR-75-1) | EC50 (P388) | EC50 (HT-1080) | EC50 [8] | CC50 at 72 h [9] | EC50 (SK-MEL-2) | EC50 [10]
CCN(CC)CCCC(C)Nc1ccnc2cc(Cl)ccc12 (configuration not stated) [CHLOROQUINE] | 0.0112 µg/mL (≈ 0.035 µM) | 0.0013 µg/mL (≈ 0.00406 µM) |  |  |  |  |  |  |  |  |  |  |  |  |  | 
COc1cc2c(cc1OC)[C@@H]1Cc3ccc(OC)c(OC)c3C[N+]1(C)CC2.[Cl-] (some centres not stated) | > 10 µg/mL | > 10 µg/mL |  |  |  |  |  |  |  |  |  |  |  |  |  | 
COc1cc2c(cc1OC)[C@@H]1Cc3ccc(O)c(OC)c3CN1CC2 | 0.84 µg/mL (≈ 2.46 µM) | 2.84 µg/mL (≈ 8.32 µM) | > 7 | > 24 |  |  |  |  |  |  |  |  |  |  |  | 
COc1ccc2c(c1O)-c1c(O)c(OC)cc3c1[C@H](C2)[N+](C)(C)CC3 [MAGNOFLORINE] | > 10 µg/mL | > 10 µg/mL |  |  |  |  |  |  |  |  |  |  |  |  |  | 
COc1cc2c(cc1OC)-c1c3c(cc4c1[C@@H](C2)NCC4)OCO3 | 1.03 µg/mL (≈ 3.17 µM) | 0.47 µg/mL (≈ 1.44 µM) | 2 |  | 2 µg/mL (≈ 6.15 µM) | 13.2 µg/mL (≈ 40.6 µM) | 0.8 µg/mL (≈ 2.46 µM) | 0.7 µg/mL (≈ 2.15 µM) | 1.5 µg/mL (≈ 4.61 µM) | 1.7 µg/mL (≈ 5.22 µM) | 0.6 µg/mL (≈ 1.84 µM) | 1.7 µg/mL (≈ 5.22 µM) | 0.6 µg/mL (≈ 1.84 µM) | 0.8 µg/mL (≈ 2.46 µM) | 3.3 µg/mL (≈ 10.1 µM) | 1.7 µg/mL (≈ 5.22 µM)
COc1ccc(C[C@H]2c3cc(O)c(OC)cc3CCN2C)cc1O [(S)-RETICULINE] | 4.47 µg/mL (≈ 13.6 µM) | 4.05 µg/mL (≈ 12.3 µM) |  |  |  |  |  |  |  |  |  |  |  |  |  | 
COc1ccc2c(c1)C[C@H]1NCCc3cc4c(c-2c31)OCO4 | 2.27 µg/mL (≈ 7.69 µM) | 0.44 µg/mL (≈ 1.49 µM) | 45 | > 9 | 3.4 µg/mL (≈ 11.5 µM) | 2.3 µg/mL (≈ 7.79 µM) | 4.6 µg/mL (≈ 15.6 µM) | 0.9 µg/mL (≈ 3.05 µM) | 2.4 µg/mL (≈ 8.13 µM) | 2.4 µg/mL (≈ 8.13 µM) | 2.2 µg/mL (≈ 7.45 µM) | 2.2 µg/mL (≈ 7.45 µM) | 1.9 µg/mL (≈ 6.43 µM) | 2 µg/mL (≈ 6.77 µM) | 12.6 µg/mL (≈ 42.7 µM) | 4.1 µg/mL (≈ 13.9 µM)
COc1c(O[C@@H]2O[C@H](CO)[C@@H](O)[C@H](O)[C@H]2O)cc2c3c1-c1ccccc1C[C@H]3NCC2 | > 10 µg/mL | > 10 µg/mL |  |  | > 20 µg/mL | > 20 µg/mL | > 20 µg/mL | > 20 µg/mL | > 20 µg/mL | > 20 µg/mL | > 20 µg/mL | > 20 µg/mL | > 20 µg/mL | > 20 µg/mL | > 20 µg/mL | > 20 µg/mL
COc1ccc2c(c1)C[C@@H]1c3c(cc4c(c3-2)OCO4)CCN1C | 1.61 µg/mL (≈ 5.2 µM) | 2.56 µg/mL (≈ 8.28 µM) | > 1 | 1 | 2.9 µg/mL (≈ 9.37 µM) | 12.2 µg/mL (≈ 39.4 µM) | 1.3 µg/mL (≈ 4.2 µM) | 1.2 µg/mL (≈ 3.88 µM) | 2.9 µg/mL (≈ 9.37 µM) | 2.6 µg/mL (≈ 8.4 µM) | > 5 µg/mL | 1.8 µg/mL (≈ 5.82 µM) | 1.3 µg/mL (≈ 4.2 µM) | 2.5 µg/mL (≈ 8.08 µM) | > 20 µg/mL | 3.2 µg/mL (≈ 10.3 µM)
COc1cc2c(cc1OC)CN1CCc3cc(OC)c(OC)cc3[C@@H]1C2 [XYLOPININE] | > 10 µg/mL | > 10 µg/mL |  |  |  |  |  |  |  |  |  |  |  |  |  | 
COc1c(O)cc2c3c1-c1ccccc1C[C@H]3NCC2 [(-)-ASIMILOBINE] | 0.47 µg/mL (≈ 1.76 µM) | 0.95 µg/mL (≈ 3.55 µM) | > 21 | > 42 | > 20 µg/mL | > 20 µg/mL | > 20 µg/mL | > 20 µg/mL | > 20 µg/mL | > 20 µg/mL | > 20 µg/mL | > 20 µg/mL | > 20 µg/mL | > 20 µg/mL | > 20 µg/mL | > 20 µg/mL
C[C@@H]1CC[C@H]2[C@@H](C)C(=O)O[C@@H]3O[C@@]4(C)CC[C@@H]1[C@]32OO4 [ARTEMISININ] | 0.0005 µg/mL (≈ 0.00177 µM) | 0.0006 µg/mL (≈ 0.00213 µM) | > 33300 | 40000 |  |  |  |  |  |  |  |  |  |  |  | 
CN1CCc2cc3c(c4c2[C@H]1Cc1cc(O)ccc1-4)OCO3 | 1.78 µg/mL (≈ 6.03 µM) | 3.15 µg/mL (≈ 10.7 µM) | 2 | 4 | 8.9 µg/mL (≈ 30.1 µM) | 6.9 µg/mL (≈ 23.4 µM) | 6.7 µg/mL (≈ 22.7 µM) | 1.2 µg/mL (≈ 4.06 µM) | 7.3 µg/mL (≈ 24.7 µM) | 13.6 µg/mL (≈ 46 µM) | > 5 µg/mL | 7.6 µg/mL (≈ 25.7 µM) | 4.9 µg/mL (≈ 16.6 µM) | 4.1 µg/mL (≈ 13.9 µM) | > 20 µg/mL | 11.9 µg/mL (≈ 40.3 µM)
COc1ccc2c(c1O)C(Cc1ccc(O)cc1)[N+](C)(C)CC2.[Cl-] (racemic) | > 10 µg/mL | > 10 µg/mL |  |  |  |  |  |  |  |  |  |  |  |  |  | 
COC1=C[C@@]23CCN(C)[C@@H](Cc4ccc(OC)c(O)c42)C3=CC1=O | > 10 µg/mL | > 10 µg/mL |  |  |  |  |  |  |  |  |  |  |  |  |  | 
COc1cc2c(c(O)c1OC)[C@@H]1Cc3ccc(OC)c(OC)c3CN1CC2 | 1.91 µg/mL (≈ 5.14 µM) | 4.34 µg/mL (≈ 11.7 µM) | > 5 | > 10 |  |  |  |  |  |  |  |  |  |  |  | 
COc1cc2c(cc1OC)[C@@H]1Cc3ccc(OC)c(OC)c3CN1CC2 [TETRAHYDROPALMATINE] | 5.02 µg/mL (≈ 14.1 µM) | > 10 µg/mL |  |  |  |  |  |  |  |  |  |  |  |  |  | 
C=C[C@H]1CN2CC[C@H]1C[C@H]2[C@H](O)c1ccnc2ccc(OC)cc12 [QUININE] | 0.0245 µg/mL (≈ 0.0755 µM) | 0.0094 µg/mL (≈ 0.029 µM) | > 2130 | > 820 |  |  |  |  |  |  |  |  |  |  |  | 
COc1cc2c(cc1OC)CN1CCc3cc(OC)c(OC)c(O)c3[C@@H]1C2 | 1.94 µg/mL (≈ 5.22 µM) | 2.23 µg/mL (≈ 6 µM) | > 9 | > 10 |  |  |  |  |  |  |  |  |  |  |  | 
COC1=C(OC)[C@]23CCc4cc5c(cc4[C@]2(CCN3C)CC1=O)OCO5 | > 10 µg/mL | > 10 µg/mL |  |  |  |  |  |  |  |  |  |  |  |  |  | 
OC(c1cc(C(F)(F)F)nc2c(C(F)(F)F)cccc12)C1CCCCN1 (configuration not stated) [MEFLOQUINE] | 0.0016 µg/mL (≈ 0.00423 µM) | 0.0073 µg/mL (≈ 0.0193 µM) |  |  |  |  |  |  |  |  |  |  |  |  |  | 
COc1cc2c(c(O)c1OC)CCN1Cc3c(ccc(OC)c3OC)C[C@@H]21 | 0.55 µg/mL (≈ 1.48 µM) | 1.61 µg/mL (≈ 4.33 µM) | > 12 | > 36 |  |  |  |  |  |  |  |  |  |  |  | 
